# Measurements taken from ChEMBL document CHEMBL3751829, “Synthesis and biological evaluation of 3-tetrazolo steroidal analogs: Novel class of 5α-reductase inhibitors” (Bioorg Med Chem, 2016).
# Assays:
# [1] = target: T1, 3-oxo-5-alpha-steroid 4-dehydrogenase 2 (Homo sapiens, UniProt P31213); experiment: Inhibition of human 5alpha-2 reductase expressed in HEK293 cells assessed as suppression of conversion of [3]androstenedione incubated for 30 mins by radioactivity-based HPLC analysis; assay type: cell-based
# T1 sequence (P31213 whole entry): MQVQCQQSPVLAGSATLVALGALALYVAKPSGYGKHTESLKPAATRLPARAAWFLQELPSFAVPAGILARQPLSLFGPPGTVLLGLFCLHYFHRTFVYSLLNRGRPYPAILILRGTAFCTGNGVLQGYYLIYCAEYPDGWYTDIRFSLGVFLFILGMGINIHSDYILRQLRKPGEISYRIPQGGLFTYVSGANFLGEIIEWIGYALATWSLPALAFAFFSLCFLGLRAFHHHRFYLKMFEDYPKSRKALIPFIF
# Outline: (§1)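 Stably transfected HEK293 lines expressing 5AR-1 (HEK-I) or 5AR-2 (HEK-II) were sonicated in saccharose/Tris/EDTA buffer. The suspension was incubated at 37 °C for 30 min with 500 nM androstenedione solution plus [3H]androstenedione and an NADP/glucose/G6PDH regenerating system. Test compounds were added in 2% DMSO. The reaction was stopped with ether; steroids were extracted and analysed by radio-HPLC.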
# Rattus norvegicus [2] = experiment: Effect on organ weight in male wistar rat assessed as liver tissue weight per 100g at 5ml/kg, po qd measured on 15th day after 24 hrs of last dose (Rvb=2.994+/- 0.254 g/100g); assay type: ADME, organism-based; details: in vivo
# Rattus norvegicus [3] = experiment: Decrease in ventral prostate organ weight in male wistar rat at 5ml/kg, po qd measured on 15th day after 24 hrs of last dose; assay type: functional, Prostate gland; set-up: scale not given: the % may be the effect or the level left
# [4] = Cytotoxicity against human DU145 cells by rapid colorimetric assay; assay type: functional, cell-based, DU-145
# Outline: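 Antiproliferative test on DU-145 cells using the Mosmann method. Seven concentrations were tested in culture medium.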
# Rattus norvegicus [5] = experiment: Effect on organ weight in male wistar rat assessed testis tissue weight per 100g at 5ml/kg, po qd measured on 15th day after 24 hrs of last dose (Rvb=1054.099+/- 55.648 mg/100g); assay type: ADME, organism-based; details: in vivo
# Rattus norvegicus [6] = experiment: Effect on organ weight in male wistar rat assessed as epididymis tissue weight per 100g at 5ml/kg, po qd measured on 15th day after 24 hrs of last dose (Rvb=187.356+/- 5.961 mg/100g); assay type: functional
# Rattus norvegicus [7] = experiment: Effect on organ weight in male wistar rat assessed as dorsal prostate tissue weight per 100g at 5ml/kg, po qd measured on 15th day after 24 hrs of last dose (Rvb=50.325+/-7.519 mg/100g); assay type: functional, Prostate gland
# Rattus norvegicus [8] = experiment: Decrease in dorsal prostate organ weight in male wistar rat at 5ml/kg, po qd measured on 15th day after 24 hrs of last dose; assay type: functional, Prostate gland; set-up: scale not given: the % may be the effect or the level left
# Rattus norvegicus [9] = experiment: Increase in body weight gain in male wistar rat at 5ml/kg, po qd measured on 15th day after 24 hrs of last dose (Rvb=9.412+/-1.632g%); assay type: ADME, organism-based; details: in vivo
# Rattus norvegicus [10] = experiment: Effect on organ weight in male wistar rat assessed as seminal vesicles tissue weight per 100g at 5ml/kg, po qd measured on 15th day after 24 hrs of last dose (Rvb=175.439+/-12.833 mg/100g); assay type: ADME, organism-based; details: in vivo
# Rattus norvegicus [11] = experiment: Decrease in epididymis organ weight in male wistar rat at 5ml/kg, po qd measured on 15th day after 24 hrs of last dose; assay type: functional; set-up: scale not given: the % may be the effect or the level left
# Rattus norvegicus [12] = experiment: Decrease in vas deferens organ weight in male wistar rat at 5ml/kg, po qd measured on 15th day after 24 hrs of last dose; assay type: functional; set-up: scale not given: the % may be the effect or the level left
# Rattus norvegicus [13] = experiment: Effect on organ weight in male wistar rat assessed as ventral prostate tissue weight per 100g at 5ml/kg, po qd measured on 15th day after 24 hrs of last dose (Rvb=59.494+/- 4.733 mg/100g); assay type: functional, Prostate gland
# Rattus norvegicus [14] = experiment: Effect on organ weight in male wistar rat assessed as vas deferens tissue weight per 100g at 5ml/kg, po qd measured on 15th day after 24 hrs of last dose (Rvb=67.613+/-3.248 mg/100g); assay type: functional
# Rattus norvegicus [15] = experiment: Effect on organ weight in male wistar rat assessed as adrenal tissue weight per 100g at 5ml/kg, po qd measured on 15th day after 24 hrs of last dose (Rvb=14.762 +/-0.600 mg/100g); assay type: ADME, organism-based; details: in vivo
# Rattus norvegicus [16] = experiment: Toxicity in male wistar rat assessed induction of mortality at 5ml/kg, po qd measured on 15th day after 24 hrs of last dose; assay type: organism-based; details: in vivo
# Outline: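 Mature male Wistar rats, groups of 5, standard diet. Compounds suspended in 0.50% CMC sodium given orally at 5 ml/kg once daily for 14 days; controls received vehicle only. Animals weighed and killed under ether on day 15, 24 h after last dose.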
# [17] = target: T2, 3-oxo-5-alpha-steroid 4-dehydrogenase 2 (Homo sapiens) (UniProt P31213); experiment: Inhibition of human 5alpha-2 reductase expressed in HEK293 cells assessed as suppression of conversion of [3]androstenedione at 10 uM incubated for 30 mins by radioactivity-based HPLC analysis; assay type: cell-based; outline: as §1
# T2 sequence (whole entry): T1 sequence (P31213 whole entry)
# [18] = target: T2, 3-oxo-5-alpha-steroid 4-dehydrogenase 2 (Homo sapiens); experiment: Inhibition of human 5alpha-2 reductase expressed in HEK293 cells assessed as suppression of conversion of [3]androstenedione at 2 uM incubated for 30 mins by radioactivity-based HPLC analysis; assay type: cell-based; outline: as §1
# [19] = target: T3, 3-oxo-5-alpha-steroid 4-dehydrogenase 1 (Homo sapiens) (UniProt P18405); experiment: Inhibition of human 5alpha-1 reductase expressed in HEK293 cells assessed as suppression of conversion of [3]androstenedione at 2 uM incubated for 30 mins by radioactivity-based HPLC analysis; assay type: cell-based
# T3 sequence (whole entry): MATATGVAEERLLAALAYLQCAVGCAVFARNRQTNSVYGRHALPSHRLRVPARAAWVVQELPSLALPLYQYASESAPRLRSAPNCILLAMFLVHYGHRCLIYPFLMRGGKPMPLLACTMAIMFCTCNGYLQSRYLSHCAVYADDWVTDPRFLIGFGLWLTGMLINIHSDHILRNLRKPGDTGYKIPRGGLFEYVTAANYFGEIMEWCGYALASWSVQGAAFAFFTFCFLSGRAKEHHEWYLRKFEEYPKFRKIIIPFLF
# Outline: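 Lysates of stably transfected HEK293 cells (80% confluent cells sonicated in 300 mM saccharose, 5 mM Tris–HCl, 0.1 mM EDTA). Master mix: Tris buffer, androstenedione (500 nM solution) plus tracer [3H]androstenedione, NADP/glucose/glucose-6-P-dehydrogenase regenerating system; compound added in 2% DMSO. Cell suspension mixed 1:1 with master mix, 37 °C for 30 min. Stopped with ether; steroids extracted, dried, taken up in methanol, radio-HPLC.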
# [20] = target: T3, 3-oxo-5-alpha-steroid 4-dehydrogenase 1 (Homo sapiens); experiment: Inhibition of human 5alpha-1 reductase expressed in HEK293 cells assessed as suppression of conversion of [3]androstenedione at 10 uM incubated for 30 mins by radioactivity-based HPLC analysis; assay type: cell-based; outline: as §1
# [21] = Homo sapiens, DU-145, read-out: IC50
Structure (SMILES),IC50 [1] [nM],Activity (Rattus norvegicus [2]) [g],Activity (Rattus norvegicus [3]) [%],"IC50 [4, 21] [µM]",Activity (Rattus norvegicus [5]) [mg],Activity (Rattus norvegicus [6]) [mg],Activity (Rattus norvegicus [7]) [mg],Activity (Rattus norvegicus [8]) [%],Activity (Rattus norvegicus [9]) [g%],Activity (Rattus norvegicus [10]) [mg],Activity (Rattus norvegicus [11]) [%],Activity (Rattus norvegicus [12]) [%],Activity (Rattus norvegicus [13]) [mg],Activity (Rattus norvegicus [14]) [mg],Activity (Rattus norvegicus [15]) [mg],IC50 ([4]; du-145),Activity (Rattus norvegicus [16]),inhibition [17] [%],inhibition [18] [%],inhibition [20] [%],further results
CC(C)(C)NC(=O)[C@H]1CC[C@H]2[C@@H]3CC[C@H]4NC(=O)C=C[C@]4(C)[C@H]3CC[C@]12C [FINASTERIDE],40,3.5097,44.76,548,1058.022,160.371,27.519,45.32,8.032,105.51,14.4,14.45,32.866,57.843,16.575,,,,,,
C[C@]12CCC(c3nnn[nH]3)=CC1=CC[C@@H]1[C@@H]2CC[C@]2(C)C(=O)CC[C@@H]12,83.8,3.257,35.2,,1090.046,119.445,42.651,15.25,18.382,95.251,36.25,59.11,38.551,27.646,17.986,Not Active,Non-toxic,100,100,81.1,inhibition [19]: 38.7%
C[C@]12CC[C@H]3[C@@H](CCC4=CC(=O)CC[C@@]43C)[C@@H]1CC[C@@H]2O [TESTOSTERONE],,3.292,,,1108.457,171.193,45.124,,3.767,167.305,,,70.923,55.097,13.969,,,,,,
C[C@]12CC[C@H]3[C@@H](CC=C4C=C(c5nnn[nH]5)CC[C@@H]43)[C@@H]1CCC2=O,,3.457,5.66,536,1350.787,180.908,46.695,7.21,21.51,188.757,3.44,12.4,56.124,59.232,19.76,,Non-toxic,79.7,60.6,79.7,inhibition [19]: 36.2%
CC(=O)n1nnnc1C1=CC2=CC[C@@H]3[C@H](CC[C@]4(C)NC(=O)CC[C@@H]34)[C@@]2(C)CC1,,,,,,,,,,,,,,,,ND(Unstable),,,,,
C=CCN1C(=O)CC[C@H]2[C@@H]3CC=C4C=C(c5nnn[nH]5)CC[C@]4(C)[C@H]3CC[C@@]21C,157,3.548,33.61,496,1318.403,169.924,41.802,16.94,19.229,141.816,9.3,37.07,39.499,42.548,24.261,,Non-toxic,100,94.7,31.7,
C[C@]12C=CC(=O)N[C@@H]1CC[C@@H]1[C@@H]2CC[C@]2(C)[C@@H](C(=O)Nc3cc(C(F)(F)F)ccc3C(F)(F)F)CC[C@@H]12 [DUTASTERIDE],,3.209,,,1067.385,155.415,29.211,,11.914,118.275,,,35.858,52.802,14.208,,,,,,
C[C@]12CCC(c3nnn[nH]3)=CC1=CC[C@@H]1[C@@H]2CC[C@]2(C)NC(=O)CC[C@@H]12,220,3.215,24.79,,1152.287,166.584,31.548,37.31,15.498,183.148,11.09,37.09,44.744,42.532,16.421,Not Active,Non-toxic,100,90.6,9.6,
C[C@]12CCC(c3nnn[nH]3)=CC1=CC[C@@H]1[C@@H]2CC[C@@]2(C)[C@H]1CCC(=O)N2Cc1ccccc1,,,,,,,,,,,,,,,,ND(Unstable),,,,,
CCN1C(=O)CC[C@H]2[C@@H]3CC=C4C=C(c5nnn[nH]5)CC[C@]4(C)[C@H]3CC[C@@]21C,,,,,,,,,,,,,,,,ND(Unstable),,,,,
C[C@]12CCC(c3nnn[nH]3)=CC1=CC[C@@H]1[C@@H]2CC[C@@]2(C)[C@H]1CCC(=O)N2CCc1nnn[nH]1,,,,,,,,,,,,,,,,ND(Unstable),,,,,
CN1C(=O)CC[C@H]2[C@@H]3CC=C4C=C(c5nnn[nH]5)CC[C@]4(C)[C@H]3CC[C@@]21C,274,3.328,29.94,389,1233.129,170.447,44.593,11.39,15.456,199.778,9.03,11.56,41.684,59.796,16.362,,Non-toxic,91.2,84.3,6.4,
